Reference: ChEMBL document CHEMBL4689842, “EUbOPEN Chemogenomics Library wave 1” (2021)

Test system: HEK-293T
Test: Multiplex assay against HEK293T;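 for Population Tubulin-Different-Phenotype (%): share of the cells with healthy nuclei that show this phenotype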
Format: toxicity, cell-based
Settings: human
Outline: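 Live cells carried four stains from seeding: Hoechst33342, BioTracker Green Microtubule Cytoskeleton Dye, MitoTracker Red and Annexin V Alexa Fluor 680. They were imaged on a CQ1 microscope at 37°C and 5% CO2 after compound addition. Using CellPathfinder machine-learning gating, cells were split into Hoechst high-intensity objects or normal cells, normal cells into healthy, pyknosed or fragmented nuclei, and pyknosed cells into mitotic or apoptotic; tubulin, mitochondrial-mass and membrane-permeability phenotypes are per cents of healthy-nucleus cells.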

[1] = 12 h, 1 µM, compound concentration 1 uM, replicate 1
[2] = 12 h, 1 µM, compound concentration 1 uM, replicate 2
[3] = 12 h, 10 µM, compound concentration 10 uM, replicate 1
[4] = 12 h, 10 µM, compound concentration 10 uM, replicate 2
[5] = 24 h, 1 µM, compound concentration 1 uM, replicate 1
[6] = 24 h, 1 µM, compound concentration 1 uM, replicate 2
[7] = 24 h, 10 µM, compound concentration 10 uM, replicate 1
[8] = 24 h, 10 µM, compound concentration 10 uM, replicate 2
[9] = 48 h, 1 µM, compound concentration 1 uM, replicate 1
[10] = 48 h, 1 µM, compound concentration 1 uM, replicate 2
[11] = 48 h, 10 µM, compound concentration 10 uM, replicate 1
[12] = 48 h, 10 µM, compound concentration 10 uM, replicate 2

SMILES: CCCn1c(=O)c2[nH]c(-c3cnn(Cc4cccc(C(F)(F)F)c4)c3)nc2n(CC)c1=O [GS 6201]
- Population Apoptotic (%) [1]: 48%
- Population Fragmented Nuclei (%) [1]: 14%
- Population Healthy Nuclei (%) [1]: 15%
- Population Hoechst High Intensity Objects (%) [1]: 18%
- Population Membrane Permeable-Phenotype (%) [1]: 2%
- Population Mitochondria Different-Phenotype (%) [1]: 83%
- Population Mitotic Cells (%) [1]: 51%
- Population Normal (%) [1]: 81%
- Population Pyknosed Nuclei (%) [1]: 69%
- Population Tubulin-Different-Phenotype (%) [1]: 67%
- Total Cell Count [1]: 294
- Population Apoptotic (%) [2]: 9%
- Population Fragmented Nuclei (%) [2]: 7%
- Population Healthy Nuclei (%) [2]: 43%
- Population Hoechst High Intensity Objects (%) [2]: 5%
- Population Membrane Permeable-Phenotype (%) [2]: 10%
- Population Mitochondria Different-Phenotype (%) [2]: 9%
- Population Mitotic Cells (%) [2]: 90%
- Population Normal (%) [2]: 94%
- Population Pyknosed Nuclei (%) [2]: 49%
- Population Tubulin-Different-Phenotype (%) [2]: 22%
- Total Cell Count [2]: 239
- Population Apoptotic (%) [3]: 46%
- Population Fragmented Nuclei (%) [3]: 28%
- Population Healthy Nuclei (%) [3]: 13%
- Population Hoechst High Intensity Objects (%) [3]: 25%
- Population Membrane Permeable-Phenotype (%) [3]: 0%
- Population Mitochondria Different-Phenotype (%) [3]: 80%
- Population Mitotic Cells (%) [3]: 53%
- Population Normal (%) [3]: 74%
- Population Pyknosed Nuclei (%) [3]: 58%
- Population Tubulin-Different-Phenotype (%) [3]: 83%
- Total Cell Count [3]: 316
- Population Apoptotic (%) [4]: 8%
- Population Fragmented Nuclei (%) [4]: 4%
- Population Healthy Nuclei (%) [4]: 45%
- Population Hoechst High Intensity Objects (%) [4]: 2%
- Population Membrane Permeable-Phenotype (%) [4]: 7%
- Population Mitochondria Different-Phenotype (%) [4]: 25%
- Population Mitotic Cells (%) [4]: 91%
- Population Normal (%) [4]: 97%
- Population Pyknosed Nuclei (%) [4]: 49%
- Population Tubulin-Different-Phenotype (%) [4]: 31%
- Total Cell Count [4]: 325
- Population Apoptotic (%) [5]: 52%
- Population Fragmented Nuclei (%) [5]: 19%
- Population Healthy Nuclei (%) [5]: 10%
- Population Hoechst High Intensity Objects (%) [5]: 23%
- Population Membrane Permeable-Phenotype (%) [5]: 0%
- Population Mitochondria Different-Phenotype (%) [5]: 75%
- Population Mitotic Cells (%) [5]: 47%
- Population Normal (%) [5]: 76%
- Population Pyknosed Nuclei (%) [5]: 70%
- Population Tubulin-Different-Phenotype (%) [5]: 66%
- Total Cell Count [5]: 303
- Population Apoptotic (%) [6]: 13%
- Population Fragmented Nuclei (%) [6]: 5%
- Population Healthy Nuclei (%) [6]: 64%
- Population Hoechst High Intensity Objects (%) [6]: 1%
- Population Membrane Permeable-Phenotype (%) [6]: 11%
- Population Mitochondria Different-Phenotype (%) [6]: 12%
- Population Mitotic Cells (%) [6]: 86%
- Population Normal (%) [6]: 98%
- Population Pyknosed Nuclei (%) [6]: 29%
- Population Tubulin-Different-Phenotype (%) [6]: 28%
- Total Cell Count [6]: 288
- Population Apoptotic (%) [7]: 47%
- Population Fragmented Nuclei (%) [7]: 35%
- Population Healthy Nuclei (%) [7]: 18%
- Population Hoechst High Intensity Objects (%) [7]: 24%
- Population Membrane Permeable-Phenotype (%) [7]: 4%
- Population Mitochondria Different-Phenotype (%) [7]: 84%
- Population Mitotic Cells (%) [7]: 52%
- Population Normal (%) [7]: 75%
- Population Pyknosed Nuclei (%) [7]: 46%
- Population Tubulin-Different-Phenotype (%) [7]: 72%
- Total Cell Count [7]: 314
- Population Apoptotic (%) [8]: 17%
- Population Fragmented Nuclei (%) [8]: 3%
- Population Healthy Nuclei (%) [8]: 63%
- Population Hoechst High Intensity Objects (%) [8]: 1%
- Population Membrane Permeable-Phenotype (%) [8]: 8%
- Population Mitochondria Different-Phenotype (%) [8]: 17%
- Population Mitotic Cells (%) [8]: 82%
- Population Normal (%) [8]: 98%
- Population Pyknosed Nuclei (%) [8]: 32%
- Population Tubulin-Different-Phenotype (%) [8]: 35%
- Total Cell Count [8]: 424
- Population Apoptotic (%) [9]: 55%
- Population Fragmented Nuclei (%) [9]: 27%
- Population Healthy Nuclei (%) [9]: 6%
- Population Hoechst High Intensity Objects (%) [9]: 19%
- Population Membrane Permeable-Phenotype (%) [9]: 0%
- Population Mitochondria Different-Phenotype (%) [9]: 29%
- Population Mitotic Cells (%) [9]: 44%
- Population Normal (%) [9]: 80%
- Population Pyknosed Nuclei (%) [9]: 65%
- Population Tubulin-Different-Phenotype (%) [9]: 47%
- Total Cell Count [9]: 303
- Population Apoptotic (%) [10]: 14%
- Population Fragmented Nuclei (%) [10]: 5%
- Population Healthy Nuclei (%) [10]: 81%
- Population Hoechst High Intensity Objects (%) [10]: 3%
- Population Membrane Permeable-Phenotype (%) [10]: 7%
- Population Mitochondria Different-Phenotype (%) [10]: 3%
- Population Mitotic Cells (%) [10]: 85%
- Population Normal (%) [10]: 96%
- Population Pyknosed Nuclei (%) [10]: 13%
- Population Tubulin-Different-Phenotype (%) [10]: 12%
- Total Cell Count [10]: 506
- Population Apoptotic (%) [11]: 53%
- Population Fragmented Nuclei (%) [11]: 44%
- Population Healthy Nuclei (%) [11]: 11%
- Population Hoechst High Intensity Objects (%) [11]: 24%
- Population Membrane Permeable-Phenotype (%) [11]: 0%
- Population Mitochondria Different-Phenotype (%) [11]: 62%
- Population Mitotic Cells (%) [11]: 46%
- Population Normal (%) [11]: 75%
- Population Pyknosed Nuclei (%) [11]: 44%
- Population Tubulin-Different-Phenotype (%) [11]: 59%
- Total Cell Count [11]: 325
- Population Apoptotic (%) [12]: 18%
- Population Fragmented Nuclei (%) [12]: 5%
- Population Healthy Nuclei (%) [12]: 83%
- Population Hoechst High Intensity Objects (%) [12]: 4%
- Population Membrane Permeable-Phenotype (%) [12]: 5%
- Population Mitochondria Different-Phenotype (%) [12]: 8%
- Population Mitotic Cells (%) [12]: 81%
- Population Normal (%) [12]: 95%
- Population Pyknosed Nuclei (%) [12]: 10%
- Population Tubulin-Different-Phenotype (%) [12]: 31%
- Total Cell Count [12]: 739

SMILES: CCn1cc(-c2ccnc3[nH]c(-c4cccc(CN(C)C)c4)cc23)c(-c2ccc(NC(=O)N(C)C)cc2)n1 [GSK-1070916]
- Population Apoptotic (%) [1]: 17%
- Population Fragmented Nuclei (%) [1]: 16%
- Population Healthy Nuclei (%) [1]: 64%
- Population Hoechst High Intensity Objects (%) [1]: 11%
- Population Membrane Permeable-Phenotype (%) [1]: 16%
- Population Mitochondria Different-Phenotype (%) [1]: 9%
- Population Mitotic Cells (%) [1]: 82%
- Population Normal (%) [1]: 88%
- Population Pyknosed Nuclei (%) [1]: 18%
- Population Tubulin-Different-Phenotype (%) [1]: 18%
- Total Cell Count [1]: 676
- Population Apoptotic (%) [2]: 8%
- Population Fragmented Nuclei (%) [2]: 6%
- Population Healthy Nuclei (%) [2]: 84%
- Population Hoechst High Intensity Objects (%) [2]: 2%
- Population Membrane Permeable-Phenotype (%) [2]: 9%
- Population Mitochondria Different-Phenotype (%) [2]: 13%
- Population Mitotic Cells (%) [2]: 91%
- Population Normal (%) [2]: 97%
- Population Pyknosed Nuclei (%) [2]: 8%
- Population Tubulin-Different-Phenotype (%) [2]: 36%
- Total Cell Count [2]: 1405
- Population Apoptotic (%) [3]: 28%
- Population Fragmented Nuclei (%) [3]: 14%
- Population Healthy Nuclei (%) [3]: 49%
- Population Hoechst High Intensity Objects (%) [3]: 24%
- Population Membrane Permeable-Phenotype (%) [3]: 16%
- Population Mitochondria Different-Phenotype (%) [3]: 32%
- Population Mitotic Cells (%) [3]: 71%
- Population Normal (%) [3]: 75%
- Population Pyknosed Nuclei (%) [3]: 35%
- Population Tubulin-Different-Phenotype (%) [3]: 91%
- Total Cell Count [3]: 688
- Population Apoptotic (%) [4]: 8%
- Population Fragmented Nuclei (%) [4]: 1%
- Population Healthy Nuclei (%) [4]: 81%
- Population Hoechst High Intensity Objects (%) [4]: 10%
- Population Membrane Permeable-Phenotype (%) [4]: 14%
- Population Mitochondria Different-Phenotype (%) [4]: 37%
- Population Mitotic Cells (%) [4]: 91%
- Population Normal (%) [4]: 89%
- Population Pyknosed Nuclei (%) [4]: 17%
- Population Tubulin-Different-Phenotype (%) [4]: 99%
- Total Cell Count [4]: 1174
- Population Apoptotic (%) [5]: 15%
- Population Fragmented Nuclei (%) [5]: 13%
- Population Healthy Nuclei (%) [5]: 73%
- Population Hoechst High Intensity Objects (%) [5]: 8%
- Population Membrane Permeable-Phenotype (%) [5]: 18%
- Population Mitochondria Different-Phenotype (%) [5]: 6%
- Population Mitotic Cells (%) [5]: 84%
- Population Normal (%) [5]: 91%
- Population Pyknosed Nuclei (%) [5]: 12%
- Population Tubulin-Different-Phenotype (%) [5]: 37%
- Total Cell Count [5]: 672
- Population Apoptotic (%) [6]: 3%
- Population Fragmented Nuclei (%) [6]: 9%
- Population Healthy Nuclei (%) [6]: 85%
- Population Hoechst High Intensity Objects (%) [6]: 5%
- Population Membrane Permeable-Phenotype (%) [6]: 12%
- Population Mitochondria Different-Phenotype (%) [6]: 3%
- Population Mitotic Cells (%) [6]: 96%
- Population Normal (%) [6]: 94%
- Population Pyknosed Nuclei (%) [6]: 5%
- Population Tubulin-Different-Phenotype (%) [6]: 43%
- Total Cell Count [6]: 1602
- Population Apoptotic (%) [7]: 31%
- Population Fragmented Nuclei (%) [7]: 17%
- Population Healthy Nuclei (%) [7]: 57%
- Population Hoechst High Intensity Objects (%) [7]: 33%
- Population Membrane Permeable-Phenotype (%) [7]: 9%
- Population Mitochondria Different-Phenotype (%) [7]: 42%
- Population Mitotic Cells (%) [7]: 68%
- Population Normal (%) [7]: 66%
- Population Pyknosed Nuclei (%) [7]: 24%
- Population Tubulin-Different-Phenotype (%) [7]: 89%
- Total Cell Count [7]: 562
- Population Apoptotic (%) [8]: 10%
- Population Fragmented Nuclei (%) [8]: 3%
- Population Healthy Nuclei (%) [8]: 84%
- Population Hoechst High Intensity Objects (%) [8]: 17%
- Population Membrane Permeable-Phenotype (%) [8]: 18%
- Population Mitochondria Different-Phenotype (%) [8]: 39%
- Population Mitotic Cells (%) [8]: 89%
- Population Normal (%) [8]: 82%
- Population Pyknosed Nuclei (%) [8]: 11%
- Population Tubulin-Different-Phenotype (%) [8]: 98%
- Total Cell Count [8]: 1112
